# Measurements reported in ChEMBL document CHEMBL1126903.
# Experiments:
# [1] = The pKa value was measured at 31-P chemical shift changes due to protonation
# [2] = The pKa value was measured at 17-O chemical shift changes due to protonation
# [3] = The pKa value was measured at N15 chemical shift changes due to protonation
# Procedure, shortened: (§1)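 Chemical shift recorded at 4 °C across a pH series. Sample pH was read in an ice-water bath (0-4 °C) before and after each NMR run and the two readings averaged, with no correction for deuterium or temperature. The meter was calibrated at 20 °C. pKa came from fitting single- or double-ionization titration equations to shift versus pH, with error estimated at about 0.05 pH units.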
# [4] = The pKa value was measured at 15-N chemical shift changes due to protonation; procedure, shortened: as §1
Compound,pKa [1],pKa [2],pKa [3],pKa [4]
Nc1ncnc2c1ncn2[C@@H]1O[C@H](COP(=O)(O)OP(=O)(O)OP(=O)(O)O)[C@@H](O)[C@H]1O,6.6,,,
O=P(O)(O)NP(=O)(O)O,10.3,10.4,,
CCOP(=O)(NP(=O)(OCC)OCC)OCC,3.8,4.2,,
c1c[nH]cn1,,,7,
NP(N)(=O)O,5.4,,,5.4
N[C@@H](Cc1c[nH]cn1)C(=O)O,,,6.2,
NP(=O)(O)O,3,,,2.8
